Source: PubChem
Compounds with a hit are over-represented: about 3.9% of the library has one in this group of screens.
CRFR2-BP antag: blocks CRF-induced signaling of the CRF-BP/CRF-R2 complex | HEK293 CRF-R2/CRF-BP, CRF-induced calcium fluorescence | inhibition, % at 11.8 µM | 350,000 compounds, 0.59% hits;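 active = inhibition of the ligand-induced calcium signal above about 50% at the single tested concentration, limit read from the data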
TMEM16A act: mouse TMEM16A channel activation, primary screen | 340,000 compounds, 0.3% hits | HEK293 TMEM16A/YFP-H148Q/I152L, iodide quench fluorescence; active compounds read low | AID 623877 | Q8BHY3 | B-score at 10 µM;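 active = fluorescence-ratio B-score plate-corrected deviation score at least 3 library SD below zero, with starting fluorescence score within 5 deviations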;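 note: channel opened by trigger with iodide after compound preincubation; score built on the fluorescence ratio of max minus min over baseline; more negative score means more quench and so TMEM16A activation or potentiation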
CRFR2-BP ag: CRF-BP/CRF-R2 complex agonism | activation, % at 13.2 µM | 350,000 compounds, 0.46% hits | AID 588473 | HEK293 CRF-R2/CRF-BP, calcium dye fluorescence (FLIPR); percent of saturating CRF peptide response;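 active = activation of at least 50%, plus an integration ratio under a set limit after plate pattern correction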
TAAR1 agonist: human TAAR1 agonism. CHO RD-HGA16 TAAR1, Fluo-8 calcium fluorescence; vehicle wells 0%, saturating PEA agonist 100%. Q96RJ0. 360,000 compounds, 0.99% hits. activation, % at 3 µM;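 active = activation above the mean activation of all test compounds in the run plus 3 SD, cut at about 38% in these data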
Target sequence (Q96RJ0 whole entry, looked up): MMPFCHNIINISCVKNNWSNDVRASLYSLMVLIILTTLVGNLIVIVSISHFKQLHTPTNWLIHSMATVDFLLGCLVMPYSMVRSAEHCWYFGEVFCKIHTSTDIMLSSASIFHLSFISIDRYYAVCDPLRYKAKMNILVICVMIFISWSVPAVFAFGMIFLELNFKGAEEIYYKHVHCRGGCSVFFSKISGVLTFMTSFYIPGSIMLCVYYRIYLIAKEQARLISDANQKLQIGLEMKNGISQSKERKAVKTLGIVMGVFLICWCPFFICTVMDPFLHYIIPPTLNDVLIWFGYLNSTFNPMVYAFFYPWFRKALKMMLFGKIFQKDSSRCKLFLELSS
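System: CHO-derived RD-HGA16 cells with stable Gα16 and human TAAR1. Times: 17-24 h plating, Fluo-8 75 min 37 °C, 30 min RT. Measured by: calcium-sensitive Fluo-8 signal, excitation 470-495, emission 515-575 nm. Read-out basis: % activation relative to PEA EC100 response. Control set: DMSO and PEA EC100. Repeats: no replicates (n 1).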
TAAR1 antagonist: antagonists of human TAAR1 | Q96RJ0 | CHO RD-HGA16 TAAR1, Fluo-8 calcium fluorescence, antagonist | inhibition, % at 3 µM | 360,000 compounds, 1.5% hits | AID 624466;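 active = inhibition above a per-plate cutoff, the mean inhibition of test compounds on that plate plus 3 SD, cut at about 49% in these data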
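Test system: CHO RD-HGA16 cells bearing hTAAR1 | Reagent: β-PEA, EC80 | Compound dosing: 3 µM, single point | Schedule: Dye loading 75 min at 37 °C, then 30 min room temperature | Signal: Calcium fluorescence with Fluo-8 | Evaluation: Percent inhibition of PEA-evoked calcium signal, max/basal emission ratio | Control set: DMSO-only wells and EC80 β-PEA-stimulated wells | Repeats: Singlicate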
TMEM16A inh: mouse TMEM16A channel inhibition, primary screen | normalized B-score (activity score, 25-100; higher = stronger inhibition) at 10 µM | 310,000 compounds, 1.2% hits | AID 588511 | HEK293 TMEM16A/YFP iodide influx fluorescence, ionomycin;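 active = ratio plate-corrected score three or more library SD toward inhibition, starting fluorescence score within five deviations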;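 note: score derived from kinetic fluorescence span divided by baseline fluorescence per well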
TAAR1 ag conf: confirmation of human TAAR1 agonists | shares compounds with TAAR1 agonist | CHO RD-HGA16 TAAR1, Fluo-8 calcium fluorescence; scaled: DMSO 0%, maximal phenethylamine 100% | activation, % at 3 µM | 2,400 compounds, 82% hits | AID 651783;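 active = activation above a cutoff set at the run's mean compound activation plus 3 SD, cut at about 39% in these data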
Ga16 nonsel ag: nonselective agonist in parental cells, TAAR1 agonist counter-screen | CHO-Ga16 parental, Fluo-8 calcium fluorescence; normalized to maximal ATP response, DMSO zero | 2,400 compounds, 50% hits | shares compounds with TAAR1 agonist | activation, % at 3 µM;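 active = activation above the run cutoff, the mean activation over all tested wells plus 3 SD, cut at about 12% in these data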
TAAR1 desensitize: human TAAR1 agonist that also desensitizes the receptor; 2,400 compounds, 46% hits; AID 651951; shares compounds with TAAR1 agonist; CHO RD-HGA16 hTAAR1, Fluo-8 calcium, beta-PEA response inhibition; inhibition, % at 3 µM;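 active = inhibition above the run cutoff, the mean inhibition of all test compounds plus 3 SD, cut at about 49% in these data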;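 note: beta-PEA stimulus applied at its EC80; loss of beta-PEA calcium signal after compound pretreatment read as receptor desensitization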
Ga16 nonsel ant: nonselective Ga16 antagonism, counter-screen | 2,400 compounds, 39% hits | CHO-Ga16 ATP-induced calcium, Fluo-8 fluorescence | shares compounds with TAAR1 agonist | inhibition, % at 3 µM;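 active = inhibition above the plate's mean compound inhibition plus 3 SD, computed per plate, cut at about 22% in these data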
Numbers stand for hits.

`O=C(Nc1ccc(C(F)(F)F)cc1)C1CCCCN1S(=O)(=O)c1ccccc1` (stereo unspecified) gave CRFR2-BP antag inactive, TMEM16A act inactive, CRFR2-BP ag inactive, TAAR1 agonist inactive and TAAR1 antagonist inactive.
`Cc1ccc(N2C(N)=C(C#N)C(c3cccs3)C3=C2CC(C)(C)CC3=O)cc1` (stereo unspecified) gave CRFR2-BP antag inactive, TMEM16A act inactive, CRFR2-BP ag inactive, TAAR1 agonist 45.4, TAAR1 antagonist inactive, TMEM16A inh inactive, TAAR1 ag conf 39.0, Ga16 nonsel ag 11.9, TAAR1 desensitize inactive and Ga16 nonsel ant inactive.
Cc1ccc(N(CC(=O)NCc2ccco2)C(=O)CCC(=O)Nc2nccs2)cc1C was read as CRFR2-BP antag inactive, TMEM16A act inactive, CRFR2-BP ag inactive, TAAR1 agonist inactive, TAAR1 antagonist inactive and TMEM16A inh inactive.
COc1ccccc1NC(=S)NCCC(c1ccccc1)c1ccccc1 was read as CRFR2-BP antag inactive, TMEM16A act inactive, CRFR2-BP ag inactive, TAAR1 agonist inactive, TAAR1 antagonist inactive and TMEM16A inh inactive.
For CCOCCCNCc1ccc(OCc2ccccc2Cl)cc1 the results were CRFR2-BP antag inactive, TMEM16A act inactive, CRFR2-BP ag inactive, TAAR1 agonist inactive, TAAR1 antagonist inactive and TMEM16A inh inactive.
`CC(Sc1nncs1)C(=O)Nc1ccc(S(=O)(=O)Nc2ncccn2)cc1` (stereo unspecified) gave CRFR2-BP antag inactive, TMEM16A act inactive, CRFR2-BP ag inactive, TAAR1 agonist inactive and TAAR1 antagonist inactive.
Cc1ccccc1C(=O)N[C@H](C(=O)N1CCC[C@H]1C(=O)NCCc1ccccc1Cl)C(C)C was read as TAAR1 agonist 57, TAAR1 antagonist 71, TAAR1 ag conf 91, Ga16 nonsel ag inactive, TAAR1 desensitize 95 and Ga16 nonsel ant inactive.
For CC(=O)Nc1cccc(C(=O)/C=C/c2ccc(N(C)C)cc2)c1 the results were CRFR2-BP antag inactive, TMEM16A act inactive, CRFR2-BP ag 195.8, TAAR1 agonist 127.1, TAAR1 antagonist 57.8, TMEM16A inh inactive, TAAR1 ag conf 81.4, Ga16 nonsel ag 96.4, TAAR1 desensitize 70.8 and Ga16 nonsel ant 75.0.
Screening O=C(CSC1=NS(=O)(=O)c2ccccc2N1)NCCc1ccccc1 returned CRFR2-BP antag inactive, TMEM16A act inactive, CRFR2-BP ag inactive, TAAR1 agonist 89, TAAR1 antagonist 71, TMEM16A inh inactive, TAAR1 ag conf 89, Ga16 nonsel ag inactive, TAAR1 desensitize 75 and Ga16 nonsel ant inactive.
Screening Cc1cccc(NC(=O)CNCC(=O)Nc2cccc(C)c2C)c1C returned CRFR2-BP antag inactive, TMEM16A act inactive, CRFR2-BP ag inactive, TAAR1 agonist inactive, TAAR1 antagonist inactive and TMEM16A inh inactive.
Screening Cn1cc(C(=O)N/N=C/c2cccc(O)c2)ccc1=O returned CRFR2-BP antag inactive, TMEM16A act inactive, CRFR2-BP ag inactive, TAAR1 agonist inactive, TAAR1 antagonist inactive and TMEM16A inh inactive.
CCCCCCN1C[C@@H](O)[C@H](n2cc(COC(=O)c3ccccc3)nn2)C[C@@H]1c1ccc(OC)cc1 was read as CRFR2-BP antag inactive, CRFR2-BP ag inactive, TAAR1 agonist inactive and TAAR1 antagonist inactive.
Screening CC(=C1C(=O)c2ccccc2C1=O)N1CCc2ccccc2C1 returned CRFR2-BP antag inactive, TMEM16A act inactive, CRFR2-BP ag inactive, TMEM16A inh inactive, Ga16 nonsel ag inactive and Ga16 nonsel ant inactive.
For CC(C)[C@H](NC(=O)CC1CCCC1)C(=O)N1CCC[C@H]1C(=O)NCCc1ccccc1Cl the results were TAAR1 agonist 65, TAAR1 antagonist 57, TAAR1 ag conf 85, Ga16 nonsel ag inactive, TAAR1 desensitize 86 and Ga16 nonsel ant inactive.
COc1ccc(NC(=O)N2CCc3ccccc3C2)c(OC)c1 was read as CRFR2-BP antag inactive, TMEM16A act inactive, CRFR2-BP ag inactive, TAAR1 agonist 44, TAAR1 antagonist inactive, TMEM16A inh inactive, TAAR1 ag conf 48, Ga16 nonsel ag inactive, TAAR1 desensitize inactive and Ga16 nonsel ant inactive.
`CC(=O)c1ccc(NC(=O)Nc2ccccc2)cc1` gave CRFR2-BP antag inactive, TMEM16A act inactive, CRFR2-BP ag inactive, TAAR1 agonist 54, TAAR1 antagonist inactive, TMEM16A inh inactive, TAAR1 ag conf 68, Ga16 nonsel ag inactive, TAAR1 desensitize 55 and Ga16 nonsel ant inactive.
For COc1ccc(CCCc2nnc(SCC(=O)Nc3cc(C)c(C)cc3Br)o2)cc1 the results were CRFR2-BP antag inactive, TMEM16A act inactive, CRFR2-BP ag inactive, TAAR1 agonist inactive, TAAR1 antagonist inactive and TMEM16A inh inactive.
N[C@@H](CO)c1nnc([C@H](Cc2ccc(O)cc2)NC(=O)C2CCNCC2)o1 was read as CRFR2-BP antag inactive, TMEM16A act inactive, CRFR2-BP ag inactive, TAAR1 agonist inactive, TAAR1 antagonist inactive and TMEM16A inh inactive.
CN1CCN(C2=Cc3ccc(Cl)cc3Sc3ccc(F)cc32)CC1 was read as CRFR2-BP antag inactive, TMEM16A act inactive, CRFR2-BP ag inactive, TAAR1 agonist 49.1, TAAR1 antagonist inactive, TMEM16A inh inactive, TAAR1 ag conf 57.0, Ga16 nonsel ag 40.8, TAAR1 desensitize 56.8 and Ga16 nonsel ant 43.7.
For Nc1ccc2c(c1)CC(=O)c1ccccc1S2 the results were CRFR2-BP antag inactive, TMEM16A act inactive, CRFR2-BP ag inactive, TAAR1 agonist inactive, TAAR1 antagonist inactive and TMEM16A inh inactive.
For COc1cccc(NC(=S)N(CCC(C)C)C2CCN(C(C)=O)CC2)c1 the results were CRFR2-BP antag inactive, TMEM16A act inactive, CRFR2-BP ag inactive, TAAR1 agonist inactive, TAAR1 antagonist inactive and TMEM16A inh inactive.
For COc1ccc(N2C(=NC(=O)C3CCCO3)SC3CS(=O)(=O)CC32)cc1 (stereo unspecified) the results were CRFR2-BP antag inactive, TMEM16A act inactive, CRFR2-BP ag inactive, TAAR1 agonist inactive, TAAR1 antagonist inactive and TMEM16A inh inactive.
`COc1ccc(C(=O)CC(=O)C(=O)Nc2ccccc2C(F)(F)F)cc1` gave CRFR2-BP antag inactive, TMEM16A act inactive, CRFR2-BP ag inactive, TAAR1 agonist 94, TAAR1 antagonist 73, TMEM16A inh inactive, TAAR1 ag conf 132, Ga16 nonsel ag 120, TAAR1 desensitize 87 and Ga16 nonsel ant 77.
